Reference: ChEMBL document CHEMBL1132700, “Design, synthesis, structure-activity relationships, and biological characterization of novel arylalkoxyphenylalkylamine sigma ligands as potential antipsychotic drugs” (J Med Chem, 1999)
pIC50: −log10 of the molar value.

What was measured:
D(2) dopamine receptor = D(2) dopamine receptor (Rattus norvegicus, UniProt P61169); experiment: Inhibitory concentration against radioligand [3H](-)-sulpiride binding to Dopamine receptor D2 in rat
Outline: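 Striatal membranes from male Wistar rats (200–250 g), homogenized in 50 mM Tris/HCl pH 7.7, washed by repeated 50000g spins. Filtration on PEI-soaked glass-fiber filters, then scintillation counting. IC50 by nonlinear curve fitting, duplicate determinations.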

[1] = target: Sigma non-opioid intracellular receptor 1 (Rattus norvegicus, UniProt Q9R0C9); experiment: Inhibitory concentration against radioligand [3H]3-PPP binding to Sigma opioid receptor type 1 in rat brain membrane; format: cell membranes
Outline: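 Rat whole-brain membranes from male Wistar rats (200–250 g), homogenized in 50 mM Tris/HCl pH 7.7, washed by repeated 50000g spins. Incubated with 2 nM [3H]-(+)-3-PPP and at least five concentrations of unlabeled drug. Filtered on polyethylenimine-soaked glass-fiber filters and counted by scintillation. IC50 from nonlinear curve fitting of competition data, duplicate determinations.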

Chain of Sigma non-opioid intracellular receptor 1 (Q9R0C9 whole entry): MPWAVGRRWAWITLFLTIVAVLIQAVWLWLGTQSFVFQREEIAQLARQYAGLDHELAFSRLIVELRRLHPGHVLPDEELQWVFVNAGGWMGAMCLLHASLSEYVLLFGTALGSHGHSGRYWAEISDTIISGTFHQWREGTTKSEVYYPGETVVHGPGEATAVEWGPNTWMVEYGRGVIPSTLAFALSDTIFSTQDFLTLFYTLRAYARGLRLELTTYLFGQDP
Chain of D(2) dopamine receptor (P61169 whole entry): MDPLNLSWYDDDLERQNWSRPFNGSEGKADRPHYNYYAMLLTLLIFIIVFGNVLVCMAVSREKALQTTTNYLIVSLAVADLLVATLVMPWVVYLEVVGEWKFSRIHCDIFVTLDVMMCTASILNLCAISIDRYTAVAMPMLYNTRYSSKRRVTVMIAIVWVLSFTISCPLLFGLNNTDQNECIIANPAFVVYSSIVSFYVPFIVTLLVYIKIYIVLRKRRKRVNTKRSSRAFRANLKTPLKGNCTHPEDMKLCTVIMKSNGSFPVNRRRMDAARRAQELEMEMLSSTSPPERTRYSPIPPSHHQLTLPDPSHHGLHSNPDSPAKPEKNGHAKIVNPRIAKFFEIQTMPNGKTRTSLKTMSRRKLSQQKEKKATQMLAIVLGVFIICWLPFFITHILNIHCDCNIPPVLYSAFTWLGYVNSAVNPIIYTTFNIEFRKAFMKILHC

Compound | pIC50 (D(2) dopamine receptor) | pIC50 [1]
Cc1cccc(N2CCN(CCCc3cc(Cl)ccc3OCCc3ccccc3)CC2)n1 | 6.53 | 6.38
CCCN(CCC)CCc1ccc(OC)c(OCCCc2ccccc2)c1 | < 6.00 | 
CCCN(CCC)CCc1cc(Br)ccc1OCCCc1ccccc1 | 6.16 | 7.36
Clc1ccc(OCCc2ccccc2)c(CCN2CCCC2)c1 | 7.16 | 7.44
Clc1ccc(OCCc2ccccc2)c(CCN2CCOCC2)c1 | 6.79 | 6.51
COc1ccc(CCN2CCCC2)cc1OCCc1ccccc1 | < 6.00 | 
Clc1ccc(OCCc2ccccc2)c(CCN2CCN(c3ncccn3)CC2)c1 | 6.84 | < 6.00
COc1ccccc1N1CCN(CCCc2cc(Cl)ccc2OCCc2ccccc2)CC1 | 7.80 | 6.50
Clc1ccc(OCCc2ccccc2)c(CCCN2CCN(c3ccccc3)CC2)c1 | 6.74 | 
CCCN(CCC)CCc1ccc(OCCc2ccccc2)cc1OC | < 6.00 | 
COc1cccc(CCN2CCCC2)c1OCCc1ccccc1 | < 6.00 | 
CCCN(CCC)CCc1cccc(F)c1OCCc1ccccc1 | < 6.00 | 7.66
Clc1ccc(OCCc2ccccc2)c(CCCN2CCN(c3ccccn3)CC2)c1 | 7.03 | 6.93
CCCN(CCC)CCc1cc(Br)cc(Br)c1OCCc1ccccc1 | < 6.00 | 6.11
CCCN(CCC)CCc1ccc(OC)c(OCc2ccccc2)c1.O=C(O)C(=O)O | < 6.00 | 7.55
CCCN(CCC)CCc1cc(Cl)cc(Cl)c1OCCc1ccccc1 | < 6.00 | 6.55
COc1ccc(CCN2CCN(c3ccccn3)CC2)cc1OCCc1ccccc1 | 6.53 | 6.95
CCCN(CCC)CCCCc1cc(Cl)ccc1OCCc1ccccc1 | < 6.00 | 7.59
CCCN(CCC)CCc1cc(Cl)ccc1OCc1ccccc1 | 6.47 | 6.93
COc1ccc(CCN2CCOCC2)cc1OCCc1ccccc1 | < 6.00 | < 6.00
CCCN(CCC)CCc1ccc(OC)c(OCCc2ccc(OC)cc2)c1 | < 6.00 | 9.00

Compound | pIC50 (D(2) dopamine receptor) | pIC50 [1]
CCCN(CCC)CCc1cc(Cl)ccc1OCCCc1ccccc1 | 6.06 | 7.25
CCCN(CCC)CCc1ccc(OC)cc1OCCc1ccccc1 | < 6.00 | 
CCCN(CCC)CCc1ccc(OCCc2ccccc2)c(OC)c1 | < 6.00 | 7.92
CCCN(CCC)CCc1ccc(OC)c(OCCc2cccc(Cl)c2)c1 | < 6.00 | 
CCCN(CCC)CCc1ccc(OC)c(OCCc2ccc(OC)c(OC)c2)c1 |  | 7.17
COc1cccc(CCN2CCN(c3ccccc3)CC2)c1OCCc1ccccc1 | 7.18 | 6.48
Clc1ccc(OCCc2ccccc2)c(CCN2CCN(c3ccccn3)CC2)c1 | 7.29 | < 6.00
CCCN(CCC)CCc1ccc(OC)c(OCCc2ccc(F)cc2)c1 | < 6.00 | 9.00
CCCN(CCC)CCc1ccc(OCCc2ccccc2)c(O)c1 | < 6.00 | 7.60
CCCN(CCC)CCc1ccc(Cl)cc1OCCc1ccccc1 | < 6.00 | 
CCCN(CCC)CCc1ccc(OC)c(OCCc2cccs2)c1 | < 6.00 | 
CCCN(CCc1ccc(OC)c(OCCc2ccccc2)c1)CCC(C)C | 6.17 | 8.54
COc1ccccc1N1CCN(CCc2cc(Cl)ccc2OCCc2ccccc2)CC1 | 7.06 | 6.19
CCCN(CCCO)CCc1ccc(OC)c(OCCc2ccccc2)c1 | < 6.00 | 7.72
COc1ccc(CCN)cc1OCCc1ccccc1 | < 6.00 | 
CCCN(CCC)CCc1ccc(O)c(OCCc2ccccc2)c1 | < 6.00 | 
CCCNCCc1ccc(OC)c(OCCc2ccccc2)c1 | < 6.00 | 
CCCN(CCC)CCc1cc(F)ccc1OCCc1ccccc1 | < 6.00 | 7.89
CCCN(CCC)CCc1ccc(OC)c2c1-c1ccccc1CO2 | < 6.00 | 6.00
CN1CCc2cccc3c2[C@H]1Cc1ccc(O)c(O)c1-3 [APOMORPHINE] |  | < 6.00
